The text below walks through data of ChEMBL document CHEMBL1141184, “Synthesis and biological study of a new series of 4'-demethylepipodophyllotoxin derivatives” (J Med Chem, 2005).

SMILES strings stand for the structures. pIC50: −log10 of the molar value.

One assay has as its system A549. In words: Maximum tolerated dose after treatment on days 14, 21, and 28 against human A549 non-small-cell lung carcinoma.
The species entered for assay [1] is Mus musculus. Description: Percent median survival time to that of control in mice on day 1. The format is functional. A digest of the protocol:
(§1)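 B6D2F1 mice inoculated ip with 10^6 P388 cells (day 0), single iv dose on day 1. MTD = highest dose without toxic death and/or >20% weight loss. T/C (%) = median survival time treated/control ×100.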

The species named for assay [2] is Mus musculus. In words: Percent median survival time to that of control in mice on days 14,21 and 28. The format is functional. In outline:
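BALB/c nude mice given 10^6 A549 cells orthotopically into left pleural space under anaesthesia; iv treatment on days 14, 21 and 28 after implantation. MTD = dose without toxic death and/or >20% weight loss; T/C (%) = median survival time treated/control ×100.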

The target in assay [3] is DNA topoisomerase 2-alpha (Homo sapiens) (UniProt P11388). In words: Inhibition of human DNA topoisomerase II alpha as percent linear DNA after treatment with 20 uM.
The subject of another assay is P388. In words: Maximum tolerated dose value on day 1 against mouse P388 leukemia cells. Type of assay: functional. A digest of the protocol:
as §1

In assay [4] the test system is L1210. In words: Percentage of L1210 cells in the G2M phase after treatment with compound at 2.5 uM concentration expressed as cell cycle effect. Type of assay: functional, Mus musculus. A digest of the protocol: (§2)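 L1210 cells at 2.5×10^5 cells/mL exposed 21 h to the compound; fixed in 70% ethanol, stained 30 min at 20 °C in D-PBS with 100 µg/mL RNase A and 25 µg/mL propidium iodide; 10^4 cells per sample by flow cytometry; value is % of cells in G2M.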

For assay [5], the system named is L1210. In words: Inhibition of L1210 cell proliferation in cytotoxic assay. The format is functional, cell-based. To be noted: Mus musculus. In outline:
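Murine L1210 leukaemia cells (nonadherent, exponential growth) in RPMI 1640 with 10% FCS, 2 mM glutamine, 10 mM HEPES pH 7.4; 48 h exposure to serial dilutions (compounds from 5 mM DMSO stock diluted in water). MTT added for 4 h at 37 °C, formazan dissolved in DMSO, OD 540 nm; IC50 by linear regression on linear part of dose–response; triplicate.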

In assay [6] the test system is L1210. Description: Percentage of L1210 cells in the G2M phase after treatment with compound at 0.1 uM concentration expressed as cell cycle effect. Type of assay: functional, Mus musculus. A digest of the protocol:
as §2

For assay [7], the system named is L1210. Description: Percentage of L1210 cells in the G2M phase after treatment with compound at 10 uM concentration expressed as cell cycle effect. The format is functional, Mus musculus. In outline:
as §2

Assay [8] deals with L1210. In words: Percentage of L1210 cells in the G2M phase after treatment with compound at 1 uM concentration expressed as cell cycle effect. Type of assay: functional, Mus musculus. In outline: as §2
Assay [9] relates to L1210. Description: Percentage of L1210 cells in the G2M phase after treatment with compound at 25 uM concentration expressed as cell cycle effect. The format is functional, Mus musculus. In outline: as §2

Chain of DNA topoisomerase 2-alpha (Homo sapiens) (P11388 whole entry): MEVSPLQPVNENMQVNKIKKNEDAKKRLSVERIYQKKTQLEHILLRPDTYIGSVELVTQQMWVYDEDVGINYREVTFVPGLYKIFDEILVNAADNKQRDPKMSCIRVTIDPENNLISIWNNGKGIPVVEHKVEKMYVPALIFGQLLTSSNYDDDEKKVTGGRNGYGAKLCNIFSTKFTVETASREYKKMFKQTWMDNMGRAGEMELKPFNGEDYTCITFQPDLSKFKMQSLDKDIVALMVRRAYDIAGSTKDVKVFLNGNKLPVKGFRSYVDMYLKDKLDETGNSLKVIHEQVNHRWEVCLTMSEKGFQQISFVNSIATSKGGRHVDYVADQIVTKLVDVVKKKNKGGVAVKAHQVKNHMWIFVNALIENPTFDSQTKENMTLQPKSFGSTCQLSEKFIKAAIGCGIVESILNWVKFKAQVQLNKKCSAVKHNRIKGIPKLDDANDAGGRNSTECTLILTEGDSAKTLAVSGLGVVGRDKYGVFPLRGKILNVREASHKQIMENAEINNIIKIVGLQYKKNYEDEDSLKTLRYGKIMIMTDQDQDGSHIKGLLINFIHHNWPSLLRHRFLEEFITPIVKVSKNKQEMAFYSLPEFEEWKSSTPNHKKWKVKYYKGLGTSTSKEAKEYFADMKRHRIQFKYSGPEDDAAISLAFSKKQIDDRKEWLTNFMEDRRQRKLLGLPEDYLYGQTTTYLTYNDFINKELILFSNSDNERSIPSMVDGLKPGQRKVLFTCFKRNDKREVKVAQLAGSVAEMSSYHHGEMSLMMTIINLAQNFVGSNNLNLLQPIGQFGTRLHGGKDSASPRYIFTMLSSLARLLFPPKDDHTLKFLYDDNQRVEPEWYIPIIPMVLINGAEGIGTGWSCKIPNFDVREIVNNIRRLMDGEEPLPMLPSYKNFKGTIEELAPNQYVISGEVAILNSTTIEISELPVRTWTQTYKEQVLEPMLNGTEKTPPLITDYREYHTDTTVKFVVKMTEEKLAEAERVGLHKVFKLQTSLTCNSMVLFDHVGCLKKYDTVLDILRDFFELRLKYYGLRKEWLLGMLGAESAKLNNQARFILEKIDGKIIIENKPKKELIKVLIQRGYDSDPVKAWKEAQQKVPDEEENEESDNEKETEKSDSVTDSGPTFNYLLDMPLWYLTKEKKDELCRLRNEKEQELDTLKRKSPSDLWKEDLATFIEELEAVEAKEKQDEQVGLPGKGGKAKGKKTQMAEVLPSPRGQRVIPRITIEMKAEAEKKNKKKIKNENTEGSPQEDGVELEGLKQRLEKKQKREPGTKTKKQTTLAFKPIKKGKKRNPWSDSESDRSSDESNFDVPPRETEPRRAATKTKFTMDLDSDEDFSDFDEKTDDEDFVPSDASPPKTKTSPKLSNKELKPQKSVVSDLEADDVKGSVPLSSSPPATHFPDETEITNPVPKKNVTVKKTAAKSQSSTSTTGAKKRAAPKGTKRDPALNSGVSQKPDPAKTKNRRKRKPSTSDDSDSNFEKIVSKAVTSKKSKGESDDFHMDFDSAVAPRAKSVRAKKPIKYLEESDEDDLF

For the compound `COc1cc([C@@H]2c3cc4c(cc3[C@@H](O[C@@H]3O[C@@H]5CO[C@@H](C)O[C@H]5[C@H](O)[C@H]3O)[C@H]3COC(=O)[C@H]23)OCO4)cc(OC)c1O` [ETOPOSIDE], the maximal tolerated dose (MTD) (usually the largest dose that counted as tolerated) was 70 mg/kg with A549 and 100 mg/kg in the assay on P388. For the same compound, the T/C (commonly the result in the treated group divided by that in the control group, in per cent) worked out at 233% in the assay listed under Mus musculus [1] and 131% in the assay filed under Mus musculus [2]. The same compound returned a percent linear DNA in assay [3] of 50%. Moreover, the Activity in the assay on L1210 [4] came to 76%.

With `COc1cc([C@@H]2c3cc4c(cc3[C@@H](OC(=O)NCCN(C)C)C3COC(=O)[C@@H]32)OCO4)cc(OC)c1O` (stereo not given in full), the maximal tolerated dose (MTD) in the assay on A549 and in the assay on P388 was 6.25 mg/kg each time. For the same compound, the T/C in the assay filed under Mus musculus [1] stood at 192%; in the assay filed under Mus musculus [2], 151%. The compound further returned a percent linear DNA in assay [3] of 56%. For the same compound, the negative-log IC50 (pIC50) (as a rule, −log10 of the IC50, conventionally taken in molar units) with L1210 [5] is 7.42. Moreover, in the assay on L1210 [6], the Activity amounted to 67%.

In the case of `COc1cc([C@@H]2c3cc4c(cc3[C@@H](OC(=O)NCCCN(C)C)[C@H]3C(=O)OC[C@H]23)OCO4)cc(OC)c1O`, the percent linear DNA in assay [3] was found to be 0%. The compound also had a pIC50 in the assay on L1210 [5] of 5.85. Moreover, the Activity in the assay with L1210 [7] is 65%.

In the case of `COc1cc([C@@H]2c3cc4c(cc3[C@@H](CCN(C)CCN(C)C)C3COC(=O)[C@@H]32)OCO4)cc(OC)c1O` (stereo not given in full), in assay [3], the percent linear DNA came out at 57%. Also, in the assay with L1210 [5], the negative-log IC50 (pIC50) was 6.22. For the same compound, the Activity in the assay with L1210 [4] amounted to 75%.

Take `COc1cc([C@@H]2c3cc4c(cc3[C@@H](OC(=O)N(C)CCCN)C3COC(=O)[C@@H]32)OCO4)cc(OC)c1O` (stereo not given in full): the percent linear DNA in assay [3] was found to be 8%. In addition, the negative-log IC50 (pIC50) with L1210 [5] was 6.62.

In assay [3], `COc1cc([C@@H]2c3cc4c(cc3[C@@H](OC(=O)NCCCN(C)C)C3COC(=O)[C@@H]32)OCO4)cc(OC)c1O` (stereo not given in full) returned a percent linear DNA of 58%. Besides, the pIC50 in the assay on L1210 [5] is 6.47. Also, in the assay with L1210 [8], the Activity is listed as 72%.

`COc1cc([C@@H]2c3cc4c(cc3[C@@H](OC(=O)N(C)CCCN(C)C)[C@H]3C(=O)OC[C@H]23)OCO4)cc(OC)c1O`: in assay [3], the percent linear DNA amounted to 0%. This compound gave a pIC50 in the assay on L1210 [5] of 4.68.

`COc1cc([C@@H]2c3cc4c(cc3[C@@H](OC(=O)N(C)CCN(C)C)C3COC(=O)[C@@H]32)OCO4)cc(OC)c1O` (stereo not given in full): the MTD in the assay on A549 was 25 mg/kg; in the assay with P388 it was 50 mg/kg. For the same compound, the figures for the T/C in the assay listed under Mus musculus [1] and in the assay filed under Mus musculus [2] were 182% and 102%, respectively. The percent linear DNA in assay [3] was 27%. The compound further gave a pIC50 in the assay with L1210 [5] of 5.77. For the same compound, in the assay with L1210 [4], the Activity stood at 77%.

Turning to `COc1cc([C@@H]2c3cc4c(cc3[C@@H](OC(=O)NCCCN)[C@H]3C(=O)OC[C@H]23)OCO4)cc(OC)c1O`, the percent linear DNA in assay [3] was determined as 0%. Also, the negative-log IC50 (pIC50) with L1210 [5] is 5.37.

In assay [3], `COc1cc([C@@H]2c3cc4c(cc3[C@@H](OC(=O)NCCCN)C3COC(=O)[C@@H]32)OCO4)cc(OC)c1O` (stereo not given in full) returned a percent linear DNA of 38%. Also, in the assay with L1210 [5], the negative logarithm of the IC50 (pIC50) is 5.89.

On to `COc1cc([C@@H]2c3cc4c(cc3[C@@H](OC(=O)N(C)CCCN(C)C)C3COC(=O)[C@@H]32)OCO4)cc(OC)c1O` (stereo not given in full), for which the percent linear DNA in [3] is 17%. The negative logarithm of the IC50 (pIC50) in the assay on L1210 [5] is 6.02.

`COc1cc([C@@H]2c3cc4c(cc3[C@@H](OCNCCN(C)C)C3COC(=O)[C@@H]32)OCO4)cc(OC)c1O` (stereo not given in full): the pIC50 in the assay on L1210 [5] was 4.55.

Compound `COc1cc([C@@H]2c3cc4c(cc3[C@@H](OC(=O)N(C)CCN(C)C)[C@H]3C(=O)OC[C@H]23)OCO4)cc(OC)c1O` yielded a percent linear DNA in [3] of 0%. Also, in the assay with L1210 [5], the negative-log IC50 (pIC50) was 5.28. In addition, the Activity in the assay on L1210 [9] is recorded as 77%.

Turning to `COc1cc([C@@H]2c3cc4c(cc3[C@@H](OC(=O)NCCN(C)C)[C@H]3C(=O)OC[C@H]23)OCO4)cc(OC)c1O`, the results for the MTD in the assay on A549 and with P388 were 6.25 mg/kg and 12.5 mg/kg, respectively. For the same compound, the T/C was 214% in the assay listed under Mus musculus [1] and 152% in the assay filed under Mus musculus [2]. The compound also displayed a percent linear DNA in assay [3] of 64%. The pIC50 with L1210 [5] is 7.06. Further, the Activity in the assay on L1210 [8] is listed as 83%.
